Data published in ChEMBL document CHEMBL4622983, “Structure-Activity Relationship Studies of α-Ketoamides as Inhibitors of the Phospholipase A and Acyltransferase Enzyme Family” (J Med Chem, 2020).
Activity calls are given as the source filed them. The rule behind the calls is not given here.

Columns and labels:
[1] = molecular target: Cytosolic phospholipase A2 (Homo sapiens) (UniProt P47712); assay: Inhibition of human PLA2G4A expressed in HEK293T cell lysates at 50 uM preincubated for 30 mins followed by FP-TAMRA addition and measured after 20 mins by SDS-PAGE based competitive ABPP analysis; assay type: cell-free; conditions: HEK-293T
Sequence of Cytosolic phospholipase A2 (Homo sapiens) (P47712 whole entry): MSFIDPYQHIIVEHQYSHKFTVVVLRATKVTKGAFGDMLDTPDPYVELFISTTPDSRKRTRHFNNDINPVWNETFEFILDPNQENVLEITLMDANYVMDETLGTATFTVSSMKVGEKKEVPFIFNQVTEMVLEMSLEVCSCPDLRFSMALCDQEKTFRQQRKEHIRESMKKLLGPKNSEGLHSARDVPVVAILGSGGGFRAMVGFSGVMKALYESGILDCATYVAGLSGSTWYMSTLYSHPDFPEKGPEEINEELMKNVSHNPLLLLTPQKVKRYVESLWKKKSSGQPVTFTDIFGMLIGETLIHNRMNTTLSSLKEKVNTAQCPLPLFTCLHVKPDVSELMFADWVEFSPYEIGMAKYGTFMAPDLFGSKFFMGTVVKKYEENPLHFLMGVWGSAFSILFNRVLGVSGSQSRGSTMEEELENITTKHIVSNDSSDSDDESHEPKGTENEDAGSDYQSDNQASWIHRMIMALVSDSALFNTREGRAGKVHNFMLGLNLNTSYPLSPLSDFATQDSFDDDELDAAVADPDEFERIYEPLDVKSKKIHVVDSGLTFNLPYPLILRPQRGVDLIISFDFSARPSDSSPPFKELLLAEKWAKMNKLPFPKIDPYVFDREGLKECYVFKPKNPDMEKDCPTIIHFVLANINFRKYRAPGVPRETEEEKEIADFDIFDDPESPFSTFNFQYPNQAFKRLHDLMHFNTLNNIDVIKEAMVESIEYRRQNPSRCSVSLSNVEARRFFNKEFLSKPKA

[2] = molecular target: T1, Phospholipase A and acyltransferase 5 (Homo sapiens) (UniProt Q96KN8); assay: Inhibition of full-length C-terminal FLAG-tagged human PLAAT5 expressed in human U2OS cells assessed as reduction in anandamide level at 10 uM incubated for 4 hrs by LC-MS/MS analysis relative to control; assay type: cell-based
T1 sequence (whole entry): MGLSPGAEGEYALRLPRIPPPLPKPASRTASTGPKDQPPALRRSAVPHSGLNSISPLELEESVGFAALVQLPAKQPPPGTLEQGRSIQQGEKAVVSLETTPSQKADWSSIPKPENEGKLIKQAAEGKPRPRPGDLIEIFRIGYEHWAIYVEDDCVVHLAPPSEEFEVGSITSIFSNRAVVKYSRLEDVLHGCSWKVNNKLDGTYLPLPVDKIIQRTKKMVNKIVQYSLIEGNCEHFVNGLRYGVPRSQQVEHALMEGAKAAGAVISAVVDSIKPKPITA
In short: (§1)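 U2OS cells transfected with PLAAT2, PLAAT5 or empty vector (PEI, 1:5 plasmid/PEI). At 24 h, switched to serum-free medium with 10 μM compound (0.1% DMSO) or DMSO for 4 h at 37 °C. Pellets extracted with MTBE against deuterated internal standards. NAEs, 2-AG and free fatty acids quantified by LC–MS/MS, normalized to live cell count. Four biological replicates; one-way ANOVA.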

U2OS [3] = assay: Downregulation of N-linoleoylethanolamine level in human U2OS cells at 10 uM after 4 hrs by LC-MS/MS analysis; assay type: functional, cell-based; in short: as §1
U2OS [4] = assay: Inhibition of serine hydrolase in human U2OS cytosolic fraction at 10 uM preincubated for 30 mins followed by FP-TAMRA addition and measured after 15 mins by SDS-PAGE based competitive ABPP analysis
In short: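 U2OS cytosol or membrane lysate at 2.5 μg/μL, pretreated with inhibitor or DMSO vehicle for 30 min at rt. Probe then added for 15 min at rt: MB064 at 2 μM or FP-TAMRA at 500 nM. Samples denatured in Laemmli buffer and resolved by SDS-PAGE. In-gel fluorescence scanned at Cy3/Cy5 settings and normalized to Coomassie staining.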

[5] = molecular target: T2, Phospholipase A and acyltransferase 2 (Homo sapiens) (UniProt Q9NWW9); assay: Inhibition of full-length C-terminal FLAG-tagged human PLAAT2 expressed in human U2OS cells assessed as reduction in absolute N-palmitoleoylethanolamine level at 10 uM incubated for 4 hrs by LC-MS/MS analysis; assay type: cell-based; in short: as §1
T2 sequence (whole entry): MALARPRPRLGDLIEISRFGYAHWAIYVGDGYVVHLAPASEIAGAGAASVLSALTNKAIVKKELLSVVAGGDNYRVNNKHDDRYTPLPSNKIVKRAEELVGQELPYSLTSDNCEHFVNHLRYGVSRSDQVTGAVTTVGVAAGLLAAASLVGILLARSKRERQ

[6] = molecular target: T2, Phospholipase A and acyltransferase 2 (Homo sapiens); assay: Inhibition of full-length C-terminal FLAG-tagged human PLAAT2 expressed in human U2OS cells assessed as reduction in absolute N-oleoylethanolamine level at 10 uM incubated for 4 hrs by LC-MS/MS analysis; assay type: cell-based; in short: as §1
[7] = molecular target: T2, Phospholipase A and acyltransferase 2 (Homo sapiens); assay: Inhibition of full-length C-terminal FLAG-tagged human PLAAT2 expressed in human U2OS cells assessed as reduction in absolute N-palmitoylethanolamine level at 10 uM incubated for 4 hrs by LC-MS/MS analysis; assay type: cell-based; in short: as §1
U2OS [8] = assay: Inhibition of serine hydrolase in human U2OS cell membrane fraction at 10 uM preincubated for 30 mins followed by FP-TAMRA addition and measured after 15 mins by SDS-PAGE based competitive ABPP analysis
In short: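 U2OS membrane lysate (2.5 μg/μL) preincubated with inhibitor for 30 min at rt. FP-TAMRA 500 nM added for 15 min at rt. SDS-PAGE with in-gel fluorescence normalized to Coomassie.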

[9] = molecular target: T1, Phospholipase A and acyltransferase 5 (Homo sapiens); assay: Inhibition of full-length C-terminal FLAG-tagged human PLAAT5 expressed in human U2OS cells assessed as reduction in absolute N-oleoylethanolamine level at 10 uM incubated for 4 hrs by LC-MS/MS analysis; assay type: cell-based; in short: as §1
[10] = molecular target: Cytosolic phospholipase A2 epsilon (Homo sapiens) (UniProt Q3MJ16); assay: Inhibition of full length human PLA2G4E assessed as enzyme remaining activity at 10 uM using FP-TAMRA as substrate preincubated for 30 mins followed by substrate addition and measured after 5 mins by SDS-PAGE based ABPP analysis relative to control
Sequence of Cytosolic phospholipase A2 epsilon (Homo sapiens) (Q3MJ16 whole entry): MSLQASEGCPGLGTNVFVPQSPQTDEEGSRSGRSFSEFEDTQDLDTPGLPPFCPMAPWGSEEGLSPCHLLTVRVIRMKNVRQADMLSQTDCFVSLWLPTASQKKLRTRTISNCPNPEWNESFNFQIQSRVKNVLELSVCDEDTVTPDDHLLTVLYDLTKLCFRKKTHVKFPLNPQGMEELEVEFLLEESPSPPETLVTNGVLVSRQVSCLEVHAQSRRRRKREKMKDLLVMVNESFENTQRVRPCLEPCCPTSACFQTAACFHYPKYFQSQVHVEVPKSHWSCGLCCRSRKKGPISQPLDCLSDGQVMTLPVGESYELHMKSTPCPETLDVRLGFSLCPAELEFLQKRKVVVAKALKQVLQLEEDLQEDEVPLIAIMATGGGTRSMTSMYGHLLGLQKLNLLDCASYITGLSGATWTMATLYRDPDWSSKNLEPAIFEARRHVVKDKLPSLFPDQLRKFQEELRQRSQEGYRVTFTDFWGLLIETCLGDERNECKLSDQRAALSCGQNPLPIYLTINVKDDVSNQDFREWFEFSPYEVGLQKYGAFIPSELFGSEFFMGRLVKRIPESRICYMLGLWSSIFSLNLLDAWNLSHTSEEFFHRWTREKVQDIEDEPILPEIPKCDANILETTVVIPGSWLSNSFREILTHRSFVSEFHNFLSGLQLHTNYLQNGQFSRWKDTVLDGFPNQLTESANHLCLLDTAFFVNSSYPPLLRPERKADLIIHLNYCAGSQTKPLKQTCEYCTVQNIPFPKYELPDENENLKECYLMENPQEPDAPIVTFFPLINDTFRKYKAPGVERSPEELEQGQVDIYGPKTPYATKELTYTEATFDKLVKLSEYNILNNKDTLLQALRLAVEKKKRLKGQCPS
In short: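 hPLA2G4E-overexpressing membrane lysate (1 μg/μL) preincubated with 10 μM inhibitor for 30 min at rt. FP-TAMRA 50 nM added for 5 min at rt. Resolved on 8% SDS-PAGE, fluorescence normalized to Coomassie. Reported as % remaining activity ± SD, n = 3.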

[11] = molecular target: T3, Phospholipase A and acyltransferase 2 (Homo sapiens, UniProt Q9NWW9); assay: Inhibition of full-length C-terminal FLAG-tagged human PLAAT2 expressed in HEK293T cell lysate preincubated for 30 mins followed by MB064 addition and measured after 20 mins by SDS-PAGE based ABPP analysis; assay type: cell-free, HEK-293T
T3 sequence (Q9NWW9 whole entry): T2 sequence (whole entry)
In short: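 Dose–response competitive ABPP on cytosol only, from HEK293T overexpressing FLAG-tagged PLAAT. Inhibitor 30 min rt, then MB064 20 min rt. PLAAT2 0.25 μg/μL with 250 nM probe; PLAAT3 0.5 μg/μL with 250 nM; PLAAT4 and PLAAT5 1 μg/μL with 500 nM. Fluorescence normalized to Coomassie. IC50 from curves, reported as pIC50 ± SEM, n = 3.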

[12] = molecular target: T2, Phospholipase A and acyltransferase 2 (Homo sapiens); assay: Inhibition of full-length C-terminal FLAG-tagged human PLAAT2 expressed in human U2OS cells assessed as reduction in 2-AG level at 10 uM incubated for 4 hrs by LC-MS/MS analysis; assay type: cell-based; in short: as §1
[13] = molecular target: T1, Phospholipase A and acyltransferase 5 (Homo sapiens); assay: Inhibition of full-length C-terminal FLAG-tagged human PLAAT5 expressed in human U2OS cells assessed as reduction in absolute N-palmitoleoylethanolamine level at 10 uM incubated for 4 hrs by LC-MS/MS analysis; assay type: cell-based; in short: as §1
[14] = molecular target: T1, Phospholipase A and acyltransferase 5 (Homo sapiens); assay: Inhibition of full-length C-terminal FLAG-tagged human PLAAT5 expressed in human U2OS cells assessed as reduction in arachidonic acid level at 10 uM incubated for 4 hrs by LC-MS/MS analysis; assay type: cell-based; in short: as §1
U2OS [15] = assay: Downregulation of N-palmitoleoylethanolamine level in human U2OS cells at 10 uM after 4 hrs by LC-MS/MS analysis; assay type: functional, cell-based; in short: as §1
[16] = molecular target: N-acyl-phosphatidylethanolamine-hydrolyzing phospholipase D (Homo sapiens) (UniProt Q6IQ20); assay: Inhibition of full length human NAPE-PLD expressed in HEK293T cells assessed as enzyme remaining activity at 10 uM using PED6 as substrate preincubated for 30 mins followed by substrate addition and measured for 1 hr at 2 mins relative to control; assay type: cell-based; conditions: HEK-293T
Sequence of N-acyl-phosphatidylethanolamine-hydrolyzing phospholipase D (Homo sapiens) (Q6IQ20 whole entry, looked up): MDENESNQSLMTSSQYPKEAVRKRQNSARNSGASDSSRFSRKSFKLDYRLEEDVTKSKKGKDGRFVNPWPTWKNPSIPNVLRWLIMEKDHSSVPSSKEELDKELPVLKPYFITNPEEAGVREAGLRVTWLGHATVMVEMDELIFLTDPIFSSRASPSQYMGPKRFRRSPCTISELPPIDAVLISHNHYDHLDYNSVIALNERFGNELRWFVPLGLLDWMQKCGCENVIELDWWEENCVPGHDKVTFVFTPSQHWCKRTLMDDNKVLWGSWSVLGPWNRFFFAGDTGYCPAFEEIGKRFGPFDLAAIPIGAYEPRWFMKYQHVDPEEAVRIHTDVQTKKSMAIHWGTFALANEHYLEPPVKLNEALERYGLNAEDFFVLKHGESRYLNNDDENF

For `O=C(CCCc1ccccc1)C(=O)NCCc1ccc(Oc2ccccc2)cc1`, the inhibition [1] was “inactive”, the fold change (FC) [2] was 2 and the inhibition (U2OS [3]) was “inactive”. For the same compound, the inhibition (U2OS [4]) was “inactive”, the inhibition [5] was “Active” and the inhibition [6] was “Active”. For the same compound, the inhibition [7] was “Active”, the inhibition (U2OS [8]) was “inactive” and the inhibition [9] was “Active”. For the same compound, the Activity [10] was 95%, the IC50 [11] was 50.1 nM and the inhibition [12] was “inactive”. For the same compound, the inhibition [13] was “Active”, the inhibition [14] was “inactive” and the inhibition (U2OS [15]) was “inactive”. For the same compound, the Activity [16] was 92%.
